Fewer inactive variants are shown than the library holds.
B1: tRNA (parent)
chain: GUUCCGUUGGCGUAAUGGUAACGCGUCUCCCUCCUAAGGAGAAGACUGCGGGUUCGAGUCCCGUACGGAACG

Variants of: B1
Assay: yeast fitness relative to wild type (ratio to wild type); higher = fitter; tRNA-Arg(CCU), competitive growth, 37 C, YPD
Summary of the method: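 Changes in genotype frequencies gave Darwinian fitness relative to wild type. Frequencies were read by 100-nucleotide paired-end sequencing of gene amplicons before and after pooled Saccharomyces cerevisiae strains, carrying tRNA-Arg(CCU) gene variants at the native locus, were competed in YPD at 37°C for 24 hours in six replicates. A genotype was kept only with ≥ 100 starting reads, and estimates < 0.5 were set to 0.5.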
In the case of A14G G25A A36U G50A C62G, the yeast fitness is reported as no more than 0.5. For A14G A45C, the yeast fitness was 0.718. Work on A14G C55G yielded a yeast fitness of 0.583. Variant A14G C24G C31U C66G has a yeast fitness of no more than 0.5. Variant A14G A42C C62A has a yeast fitness of no more than 0.5. For A14G C46A, the yeast fitness was 0.873. For A14G A42U G68C, the yeast fitness was no more than 0.5. In the case of A14G C34A C62G G68C, the yeast fitness is reported as 0.763. For A14G C30U C46A G50A, the yeast fitness was no more than 0.5. A14G A43C A45G G50A gave a yeast fitness of no more than 0.5. For A14G G18A U26A U32C, the yeast fitness was no more than 0.5. In the case of A14G C22G U26C C31G, the yeast fitness is reported as 0.615. A14G C30G gave a yeast fitness of 0.591. A14G C30A gave a yeast fitness of 0.861. In the case of A14G C30A C34A A43C C62U, the yeast fitness is reported as no more than 0.5. Work on A14G G25A G44C yielded a yeast fitness of 0.782. Work on A14G G17C A36C G48A C49G G51A yielded a yeast fitness of no more than 0.5. With A14G C29A C62U the yeast fitness was no more than 0.5. Variant A14G C30A C34A A43C has a yeast fitness of no more than 0.5. For A14G C24G C31U G68A, the yeast fitness was no more than 0.5. In the case of A14G C31U A42G C62U A69C, the yeast fitness is reported as no more than 0.5. Variant A14G C24U C30U C60A has a yeast fitness of no more than 0.5. For A14G G41A A69C, the yeast fitness was no more than 0.5. Variant A14G C30U C46U G50A A69G has a yeast fitness of 0.704. A14G G17A G44C A65U gave a yeast fitness of no more than 0.5. A14G A43U gave a yeast fitness of 0.803. In the case of A14G A43C, the yeast fitness is reported as 0.823. In the case of A14G C27U C49A U53A C61U, the yeast fitness is reported as no more than 0.5. A14G G17A A57C gave a yeast fitness of no more than 0.5. For A14G C34G A65U C66A, the yeast fitness was no more than 0.5. Work on A14G C22G A70U yielded a yeast fitness of 0.774. With A14G C22G C30G G68A the yeast fitness was no more than 0.5. A14G C34G A43C C62A C66A gave a yeast fitness of no more than 0.5. For A14G A40U A65C, the yeast fitness was 0.533. With A14G G23A U47C the yeast fitness was no more than 0.5. For A14G A43C G52C, the yeast fitness was no more than 0.5. Work on A14G C27A A45U G67C yielded a yeast fitness of 0.521. With A14G A42U the yeast fitness was 0.873. A14G C31A C34G A43C gave a yeast fitness of no more than 0.5. Variant A14G C29G A37G C46U C66G has a yeast fitness of no more than 0.5. For A14G C29G A37G C66G, the yeast fitness was no more than 0.5. A14G C24A C31U A40U A70G showed a yeast fitness of 0.571. A14G C66U gave a yeast fitness of 0.891. With A14G C66A the yeast fitness was 0.656. A14G A42U A45C U59A showed a yeast fitness of no more than 0.5. Variant A14G C29G C46U A57G C61U has a yeast fitness of no more than 0.5. Variant A14G G41C C55A has a yeast fitness of no more than 0.5. Work on A14G C49A yielded a yeast fitness of 0.694. For A14G G18C C29G U54C, the yeast fitness was no more than 0.5. In the case of A14G C29G C31U, the yeast fitness is reported as 0.6. A14G G18C A21U C29G G67A showed a yeast fitness of no more than 0.5. With A14G G39A G51C the yeast fitness was no more than 0.5. In the case of A14G G17C G39A A69C, the yeast fitness is reported as no more than 0.5. In the case of A14G C29U G41A U54G C55U A69U, the yeast fitness is reported as no more than 0.5. With A14G G39A G44C C61A G63C the yeast fitness was no more than 0.5. For A14G G38A A40C G50A U54A, the yeast fitness was 0.523. A14G G23C C29G G63C C66G showed a yeast fitness of no more than 0.5. Variant A14G G52C has a yeast fitness of 0.577. A14G C24U A57G showed a yeast fitness of 0.639. Variant A14G C24G A42C G63A has a yeast fitness of no more than 0.5. A14G C34U gave a yeast fitness of 0.62. A14G C22A C29U G56C G58C C66U gave a yeast fitness of no more than 0.5. In the case of A14G G41A G44C C49U, the yeast fitness is reported as no more than 0.5. A14G G41C showed a yeast fitness of 0.917. Variant A14G G23A A36G C66U has a yeast fitness of no more than 0.5. A14G G18A U26A G50A showed a yeast fitness of no more than 0.5. A14G C24G C31U C55A gave a yeast fitness of 0.552. Work on A14G C24A C31U A40U yielded a yeast fitness of no more than 0.5. Variant A14G C31G A37U A57C A69U has a yeast fitness of no more than 0.5. Work on A14G C24G C31U C55A C61A yielded a yeast fitness of no more than 0.5. In the case of A14G C27G C34G A37U, the yeast fitness is reported as 0.61. A14G C31G gave a yeast fitness of 0.945. A14G G51A gave a yeast fitness of 0.657. A14G C62G gave a yeast fitness of 0.688. In the case of A14G C24G G50A C55G, the yeast fitness is reported as no more than 0.5. A14G A69U A70C showed a yeast fitness of 0.726. For A14G C24U A43C A70U, the yeast fitness was no more than 0.5. A14G C31U C34U G38A C46U gave a yeast fitness of no more than 0.5. Work on A14G G18C C30U C34U C61G yielded a yeast fitness of no more than 0.5. A14G C22G showed a yeast fitness of 0.806. For A14G G51A U54C, the yeast fitness was no more than 0.5. Work on A14G G18C C31A yielded a yeast fitness of no more than 0.5. Variant A14G C24U C55A G63C has a yeast fitness of no more than 0.5. A14G C22U A45U showed a yeast fitness of 0.626. A14G C27U U47A C62U C66U showed a yeast fitness of no more than 0.5. With A14G C61U the yeast fitness was 0.934. A14G G18A showed a yeast fitness of 0.63. In the case of A14G C29U G39A, the yeast fitness is reported as 0.574. In the case of A14G C30U A45U, the yeast fitness is reported as 0.675. Work on A14G C24G G52A yielded a yeast fitness of no more than 0.5. A14G C29A A37G showed a yeast fitness of no more than 0.5. Work on A14G C27G C30U C31G yielded a yeast fitness of 0.76. A14G C24G gave a yeast fitness of 0.597. A14G C29G A36U C46G showed a yeast fitness of no more than 0.5. A14G C27A U54G gave a yeast fitness of no more than 0.5. Work on A14G C27G yielded a yeast fitness of 0.562. For A14G C31U C33U A45C G48A, the yeast fitness was 0.626. With A14G G44C G58A A65G the yeast fitness was 0.553. A14G G38C showed a yeast fitness of 0.787. A14G G39A A43U gave a yeast fitness of 0.643. Variant A14G C31U G68C has a yeast fitness of no more than 0.5. With A14G C24U G48C C66A the yeast fitness was no more than 0.5. In the case of A14G C24U G52A C60U, the yeast fitness is reported as no more than 0.5. A14G C22G U35A gave a yeast fitness of 0.61. A14G C22G U35G A40C A70G showed a yeast fitness of no more than 0.5. Variant A14G G25A C30A A57U has a yeast fitness of 0.607. A14G C27G A65U G68U showed a yeast fitness of no more than 0.5. With A14G C30A C34G the yeast fitness was 0.508. Work on A14G G23A C49A yielded a yeast fitness of no more than 0.5. A14G G52C C66G showed a yeast fitness of 0.619. A14G A42G G51C showed a yeast fitness of no more than 0.5. In the case of A14G C30G A45G, the yeast fitness is reported as 0.585. In the case of A14G G25C C31A, the yeast fitness is reported as no more than 0.5. For A14G G25A C30A A70C, the yeast fitness was no more than 0.5. For A14G G48C G67C, the yeast fitness was no more than 0.5. Variant A14G G39C G51A has a yeast fitness of no more than 0.5. With A14G C34G A45U the yeast fitness was no more than 0.5. A14G C29G C33U gave a yeast fitness of 0.55. In the case of A14G C27U C46A, the yeast fitness is reported as 0.673. For A14G C22U A37G A70C, the yeast fitness was no more than 0.5. A14G G48A C66U showed a yeast fitness of 0.645. Variant A14G C46U G50C C55U A57U C62G A70U has a yeast fitness of 0.54. A14G C29A C31A A40C G44A U59A gave a yeast fitness of no more than 0.5. For A14G C34U G52A C66U A70U, the yeast fitness was no more than 0.5. With A14G A57G G68C the yeast fitness was 0.616. In the case of A14G C31G A57C A65C, the yeast fitness is reported as no more than 0.5. A14G A57C C62U showed a yeast fitness of no more than 0.5. Work on A14G G23A C60A yielded a yeast fitness of no more than 0.5. With A14G G25C C29A G52A the yeast fitness was no more than 0.5. With A14G C30A C34A A43C A65C A70C the yeast fitness was no more than 0.5. Work on A14G C22G U28A C31G C55A G68C yielded a yeast fitness of no more than 0.5. Work on A14G C24G G44C G58C G68U yielded a yeast fitness of no more than 0.5. Variant A14G G23A U54G has a yeast fitness of no more than 0.5. A14G C34G G63C G67C gave a yeast fitness of no more than 0.5. With A14G C31A G44C C60G the yeast fitness was no more than 0.5. A14G C27G C62U gave a yeast fitness of no more than 0.5. A14G C29G A42C showed a yeast fitness of no more than 0.5. For A14G A40U C55A G68U, the yeast fitness was no more than 0.5. With A14G C34G A43C C62U the yeast fitness was no more than 0.5. In the case of A14G G38A C60U G67C, the yeast fitness is reported as no more than 0.5. For A14G A45C G58A, the yeast fitness was 0.622. In the case of A14G G17A G23A U28G, the yeast fitness is reported as no more than 0.5. A14G G23A A70C showed a yeast fitness of no more than 0.5. For A14G C31G A43U C46G A70U, the yeast fitness was no more than 0.5. In the case of A14G A65G A70C, the yeast fitness is reported as 0.755. In the case of A14G G17C C22G, the yeast fitness is reported as no more than 0.5. A14G C31A A43G showed a yeast fitness of 0.679. For A14G C29G, the yeast fitness was 0.564. A14G G41A U47A C62A gave a yeast fitness of no more than 0.5. With A14G A57U A65U the yeast fitness was no more than 0.5. A14G C24G C31U C55G G63C gave a yeast fitness of no more than 0.5. A14G A42G C46G A57G showed a yeast fitness of no more than 0.5. For A14G A70U, the yeast fitness was 0.662. In the case of A14G C22G U64A, the yeast fitness is reported as no more than 0.5. Variant A14G G18A C22G has a yeast fitness of no more than 0.5. A14G C34G C60G A70C gave a yeast fitness of no more than 0.5. Work on A14G C30U C46A yielded a yeast fitness of 0.763. With A14G C22U C29A the yeast fitness was no more than 0.5. In the case of A14G C22U C24G A42C A57G, the yeast fitness is reported as no more than 0.5. With A14G C24U C49U the yeast fitness was 0.675. A14G A69G showed a yeast fitness of 0.821. A14G A69U gave a yeast fitness of 0.921. With A14G A40U C46G G50C A57U the yeast fitness was no more than 0.5. A14G C49G A69U showed a yeast fitness of 0.566. A14G G23C C55U C61U A65U gave a yeast fitness of 0.558. A14G G51A A57C gave a yeast fitness of 0.742. A14G G17C A36C G48A C49G G51A A70C showed a yeast fitness of no more than 0.5.

Source: the RNAGym collection of RNA variant scans (doi:10.1126/science.aae0568)
